# Activity calls are given as the source filed them. The calls are words filed in the database; no cut-off is given here.
# Target: T1, Protein deacetylase HDAC6 (Homo sapiens, UniProt Q9UBN7)
# T1 sequence (Q9UBN7 whole entry): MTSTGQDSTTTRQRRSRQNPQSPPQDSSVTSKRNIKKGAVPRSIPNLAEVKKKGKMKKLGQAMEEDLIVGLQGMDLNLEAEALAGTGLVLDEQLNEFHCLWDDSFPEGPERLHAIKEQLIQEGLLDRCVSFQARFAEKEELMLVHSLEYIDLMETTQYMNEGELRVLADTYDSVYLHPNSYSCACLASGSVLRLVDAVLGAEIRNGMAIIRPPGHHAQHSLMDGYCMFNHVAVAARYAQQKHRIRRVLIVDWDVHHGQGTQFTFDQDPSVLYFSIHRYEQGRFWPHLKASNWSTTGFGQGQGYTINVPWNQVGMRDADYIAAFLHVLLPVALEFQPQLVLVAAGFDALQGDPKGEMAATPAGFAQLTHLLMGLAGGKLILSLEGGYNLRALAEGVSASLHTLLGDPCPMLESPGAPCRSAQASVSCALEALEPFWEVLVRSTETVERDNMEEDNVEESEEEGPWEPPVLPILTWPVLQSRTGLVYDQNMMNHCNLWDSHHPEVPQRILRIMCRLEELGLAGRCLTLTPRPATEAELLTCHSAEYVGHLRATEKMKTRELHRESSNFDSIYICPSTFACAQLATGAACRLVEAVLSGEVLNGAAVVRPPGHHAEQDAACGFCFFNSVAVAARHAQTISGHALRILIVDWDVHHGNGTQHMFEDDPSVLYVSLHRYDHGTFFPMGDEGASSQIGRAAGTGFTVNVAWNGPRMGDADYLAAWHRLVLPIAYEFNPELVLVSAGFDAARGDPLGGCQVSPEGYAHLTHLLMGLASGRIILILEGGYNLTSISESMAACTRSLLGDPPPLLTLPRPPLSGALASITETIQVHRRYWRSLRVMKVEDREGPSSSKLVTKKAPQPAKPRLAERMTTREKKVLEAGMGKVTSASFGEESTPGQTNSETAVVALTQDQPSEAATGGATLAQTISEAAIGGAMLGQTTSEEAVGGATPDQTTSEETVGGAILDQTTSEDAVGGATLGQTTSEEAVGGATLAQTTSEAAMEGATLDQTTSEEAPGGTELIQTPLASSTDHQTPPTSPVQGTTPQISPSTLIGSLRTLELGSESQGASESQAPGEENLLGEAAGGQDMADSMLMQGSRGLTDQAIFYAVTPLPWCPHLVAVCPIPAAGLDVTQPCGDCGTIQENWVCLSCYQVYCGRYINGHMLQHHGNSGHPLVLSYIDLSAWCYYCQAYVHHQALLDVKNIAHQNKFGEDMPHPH
# Assay: Inhibition of recombinant human HDAC6 using Boc-Lys (Ac)-AMC as substrate after 60 mins by fluorometric analysis
# Details: not given
row,SMILES,IC50
1,COc1ccc(-c2nc(NC(=O)NCCC(=O)NO)cc3c2[nH]c2ccccc23)cc1,360 nM
2,COc1ccc(-c2nc(NC(=O)NCCCCC(=O)NO)cc3c2[nH]c2ccccc23)cc1,93 nM
3,COc1ccc(-c2nc(C(=O)NCCCC(=O)NO)cc3c2[nH]c2ccccc23)cc1,61 nM

# Tested on: HCT-116
# Assay: Antiproliferative activity against human HCT116 cells at 25 uM after 48 hrs by MTT assay
# Format: functional, cell-based
# Details: not given
# Procedure, shortened: (§1)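 Single-point screen at 25 µM in HCT116, SW620 and LOVO cells. Cells seeded at 10^4 cells/ml in DMEM + 10% FBS and left to adhere overnight at 37 °C, 5% CO2. MTT read 48 h after dosing with 0.1% DMSO as the negative control. Inhibition % = (1 − OD treated/OD control) × 100; mean ± SD of three measurements.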
row,SMILES,Activity
1,COc1ccc(-c2nc(C(=O)NCCCCC(=O)NO)cc3c2[nH]c2ccccc23)cc1,Active
2,Cc1nc(C(=O)NCCC(=O)NO)cc2c1[nH]c1ccccc12,inactive
3,Cc1nc(C(=O)NCC(=O)NO)cc2c1[nH]c1ccccc12,inactive
4,Cc1nc(C(=O)NCCCCCC(=O)NO)cc2c1[nH]c1ccccc12,inactive
5,O=C(CCCCCNC(=O)c1cc2c(cn1)[nH]c1ccccc12)NO,inactive
6,O=C(CCCNC(=O)c1cc2c(cn1)[nH]c1ccccc12)NO,inactive
7,O=C(CCNC(=O)c1cc2c(cn1)[nH]c1ccccc12)NO,inactive
8,Cc1nc(C(=O)NCCCCC(=O)NO)cc2c1[nH]c1ccccc12,inactive
9,COc1ccc(-c2nc(C(=O)NCCCC(=O)NO)cc3c2[nH]c2ccccc23)cc1,Active

# Target: Histone deacetylase 1 (Homo sapiens, UniProt Q13547)
# Sequence (Q13547 whole entry): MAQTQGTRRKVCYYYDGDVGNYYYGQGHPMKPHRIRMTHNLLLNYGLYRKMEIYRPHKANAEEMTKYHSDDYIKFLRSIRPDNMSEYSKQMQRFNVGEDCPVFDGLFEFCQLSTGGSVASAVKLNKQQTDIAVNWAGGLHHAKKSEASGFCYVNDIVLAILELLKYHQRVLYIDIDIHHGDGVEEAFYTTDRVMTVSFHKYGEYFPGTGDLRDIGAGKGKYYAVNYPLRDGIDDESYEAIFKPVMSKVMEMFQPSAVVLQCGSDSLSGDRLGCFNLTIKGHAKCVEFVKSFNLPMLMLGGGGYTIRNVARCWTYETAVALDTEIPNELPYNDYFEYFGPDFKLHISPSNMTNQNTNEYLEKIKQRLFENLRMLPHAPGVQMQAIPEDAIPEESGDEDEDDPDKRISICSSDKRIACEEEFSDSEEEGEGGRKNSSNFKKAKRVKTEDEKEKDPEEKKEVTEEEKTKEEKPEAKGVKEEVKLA
# Assay: Inhibition of recombinant human HDAC1 using Boc-Lys (Ac)-AMC as substrate after 60 mins by fluorometric analysis
# Details: not given
row,SMILES,IC50
1,COc1ccc(-c2nc(NC(=O)NCCC(=O)NO)cc3c2[nH]c2ccccc23)cc1,110 nM
2,COc1ccc(-c2nc(NC(=O)NCCCCC(=O)NO)cc3c2[nH]c2ccccc23)cc1,79 nM
3,COc1ccc(-c2nc(C(=O)NCCCC(=O)NO)cc3c2[nH]c2ccccc23)cc1,130 nM

# Tested on: SW480
# Assay: Antiproliferative activity against human SW480 cells assessed as cell viability after 48 hrs by MTT assay
# Format: functional, cell-based
# Details: SW480, 48 h
row,SMILES,IC50
1,COc1ccc(-c2nc(NC(=O)NCCC(=O)NO)cc3c2[nH]c2ccccc23)cc1,3.11 µM
2,COc1ccc(-c2nc(C(=O)NCCCCC(=O)NO)cc3c2[nH]c2ccccc23)cc1,4.43 µM
3,COc1ccc(-c2nc(NC(=O)NCCCCC(=O)NO)cc3c2[nH]c2ccccc23)cc1,1.73 µM
4,COc1ccc(-c2nc(C(=O)NCCCC(=O)NO)cc3c2[nH]c2ccccc23)cc1,4.65 µM

# Tested on: LoVo
# Assay: Antiproliferative activity against human LoVo cells at 25 uM after 48 hrs by MTT assay
# Format: functional, cell-based
# Details: not given
# Procedure, shortened: as §1
row,SMILES,Activity
1,COc1ccc(-c2nc(C(=O)NCCCCC(=O)NO)cc3c2[nH]c2ccccc23)cc1,Active
2,Cc1nc(C(=O)NCCC(=O)NO)cc2c1[nH]c1ccccc12,inactive
3,Cc1nc(C(=O)NCC(=O)NO)cc2c1[nH]c1ccccc12,inactive
4,Cc1nc(C(=O)NCCCCCC(=O)NO)cc2c1[nH]c1ccccc12,inactive
5,O=C(CCCCCNC(=O)c1cc2c(cn1)[nH]c1ccccc12)NO,inactive
6,O=C(CCCNC(=O)c1cc2c(cn1)[nH]c1ccccc12)NO,inactive
7,O=C(CCNC(=O)c1cc2c(cn1)[nH]c1ccccc12)NO,inactive
8,Cc1nc(C(=O)NCCCCC(=O)NO)cc2c1[nH]c1ccccc12,inactive
9,COc1ccc(-c2nc(C(=O)NCCCC(=O)NO)cc3c2[nH]c2ccccc23)cc1,Active

# Tested on: HCT-116
# Assay: Potency index, ratio of SAHA IC50 to compound IC50 for human HCT116 cells
# Format: functional
# Details: not given
# Procedure, shortened: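 HCT116 cells seeded at 10^4 cells/ml and adhered overnight, then treated 48 h over a concentration series with 0.1% DMSO as control. MTT readout; IC50 derived from inhibition % = (1 − OD treated/OD control) × 100, three independent measurements. Index = SAHA IC50 ÷ compound IC50.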
row,SMILES,Ratio IC50
1,COc1ccc(-c2nc(C(=O)NCCCC(=O)NO)cc3c2[nH]c2ccccc23)cc1,2

# Tested on: not listed separately
# Assay: Antiproliferative activity against human SW620 cells assessed as cell viability after 48 hrs by MTT assay
# Format: functional, cell-based
# Details: SW-620, 48 h
row,SMILES,IC50
1,COc1ccc(-c2nc(NC(=O)NCCC(=O)NO)cc3c2[nH]c2ccccc23)cc1,2690 nM
2,COc1ccc(-c2nc(C(=O)NCCCCC(=O)NO)cc3c2[nH]c2ccccc23)cc1,2530 nM
3,COc1ccc(-c2nc(NC(=O)NCCCCC(=O)NO)cc3c2[nH]c2ccccc23)cc1,2020 nM
4,COc1ccc(-c2nc(C(=O)NCCCC(=O)NO)cc3c2[nH]c2ccccc23)cc1,4460 nM

# Tested on: SW-620
# Assay: Antiproliferative activity against human SW620 cells at 25 uM after 48 hrs by MTT assay
# Format: functional, cell-based
# Details: not given
# Procedure, shortened: as §1
row,SMILES,Activity
1,COc1ccc(-c2nc(C(=O)NCCCCC(=O)NO)cc3c2[nH]c2ccccc23)cc1,Active
2,Cc1nc(C(=O)NCCC(=O)NO)cc2c1[nH]c1ccccc12,inactive
3,Cc1nc(C(=O)NCC(=O)NO)cc2c1[nH]c1ccccc12,inactive
4,Cc1nc(C(=O)NCCCCCC(=O)NO)cc2c1[nH]c1ccccc12,inactive
5,O=C(CCCCCNC(=O)c1cc2c(cn1)[nH]c1ccccc12)NO,inactive
6,O=C(CCCNC(=O)c1cc2c(cn1)[nH]c1ccccc12)NO,inactive
7,O=C(CCNC(=O)c1cc2c(cn1)[nH]c1ccccc12)NO,inactive
8,Cc1nc(C(=O)NCCCCC(=O)NO)cc2c1[nH]c1ccccc12,inactive
9,COc1ccc(-c2nc(C(=O)NCCCC(=O)NO)cc3c2[nH]c2ccccc23)cc1,Active

# Tested on: not listed separately
# Assay: Antiproliferative activity against human HCT116 cells assessed as cell viability after 48 hrs by MTT assay
# Format: functional, cell-based, HCT-116
# Details: Homo sapiens, HCT-116, 48 h
row,SMILES,IC50
1,COc1ccc(-c2nc(NC(=O)NCCC(=O)NO)cc3c2[nH]c2ccccc23)cc1,3080 nM
2,COc1ccc(-c2nc(C(=O)NCCCCC(=O)NO)cc3c2[nH]c2ccccc23)cc1,3350 nM
3,COc1ccc(-c2nc(NC(=O)NCCCCC(=O)NO)cc3c2[nH]c2ccccc23)cc1,990 nM
4,COc1ccc(-c2nc(C(=O)NCCCC(=O)NO)cc3c2[nH]c2ccccc23)cc1,2720 nM

# Tested on: LoVo
# Assay: Antiproliferative activity against human LoVo cells assessed as cell viability after 48 hrs by MTT assay
# Format: functional, cell-based
# Details: not given
row,SMILES,IC50
1,COc1ccc(-c2nc(NC(=O)NCCC(=O)NO)cc3c2[nH]c2ccccc23)cc1,3.61 µM
2,COc1ccc(-c2nc(C(=O)NCCCCC(=O)NO)cc3c2[nH]c2ccccc23)cc1,5.28 µM
3,COc1ccc(-c2nc(NC(=O)NCCCCC(=O)NO)cc3c2[nH]c2ccccc23)cc1,2.17 µM
4,COc1ccc(-c2nc(C(=O)NCCCC(=O)NO)cc3c2[nH]c2ccccc23)cc1,3.77 µM

# Target: Histone deacetylase
# Assay: Inhibition of HDAC in human HeLa cell nuclear extract using Boc-Lys (Ac)-AMC as substrate after 60 mins by fluorometric analysis
# Format: cell-based
# Details: not given
row,SMILES,IC50
1,COc1ccc(-c2nc(NC(=O)NCCC(=O)NO)cc3c2[nH]c2ccccc23)cc1,0.43 µM
2,COc1ccc(-c2nc(C(=O)NCCCCC(=O)NO)cc3c2[nH]c2ccccc23)cc1,0.81 µM
3,Cc1nc(C(=O)NCCC(=O)NO)cc2c1[nH]c1ccccc12,2.45 µM
4,Cc1nc(C(=O)NCC(=O)NO)cc2c1[nH]c1ccccc12,5.37 µM
5,Cc1nc(C(=O)NCCCCCC(=O)NO)cc2c1[nH]c1ccccc12,1.43 µM
6,COc1ccc(-c2nc(NC(=O)NCCCCC(=O)NO)cc3c2[nH]c2ccccc23)cc1,0.35 µM
7,O=C(CCCCCNC(=O)c1cc2c(cn1)[nH]c1ccccc12)NO,1.81 µM
8,O=C(CCCNC(=O)c1cc2c(cn1)[nH]c1ccccc12)NO,1.56 µM
9,O=C(CCNC(=O)c1cc2c(cn1)[nH]c1ccccc12)NO,3.23 µM
10,Cc1nc(C(=O)NCCCCC(=O)NO)cc2c1[nH]c1ccccc12,1.26 µM
11,COc1ccc(-c2nc(C(=O)NCCCC(=O)NO)cc3c2[nH]c2ccccc23)cc1,0.67 µM

# Target: T2, Histone deacetylase 8 (Homo sapiens, UniProt Q9BY41)
# T2 sequence (Q9BY41 whole entry): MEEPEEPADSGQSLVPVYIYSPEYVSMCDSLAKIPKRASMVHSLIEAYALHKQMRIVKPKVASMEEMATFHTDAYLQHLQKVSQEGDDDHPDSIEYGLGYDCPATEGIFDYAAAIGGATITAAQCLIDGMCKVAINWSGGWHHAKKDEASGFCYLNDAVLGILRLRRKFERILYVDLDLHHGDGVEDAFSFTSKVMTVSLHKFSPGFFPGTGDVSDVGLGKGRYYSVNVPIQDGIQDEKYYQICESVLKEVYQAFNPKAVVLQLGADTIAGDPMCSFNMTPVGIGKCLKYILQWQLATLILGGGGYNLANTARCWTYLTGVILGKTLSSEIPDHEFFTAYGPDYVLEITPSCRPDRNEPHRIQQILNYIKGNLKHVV
# Assay: Inhibition of recombinant human HDAC8 using Boc-Lys (Ac)-AMC as substrate after 60 mins by fluorometric analysis
# Details: not given
row,SMILES,IC50
1,COc1ccc(-c2nc(NC(=O)NCCC(=O)NO)cc3c2[nH]c2ccccc23)cc1,430 nM
2,COc1ccc(-c2nc(NC(=O)NCCCCC(=O)NO)cc3c2[nH]c2ccccc23)cc1,200 nM
3,COc1ccc(-c2nc(C(=O)NCCCC(=O)NO)cc3c2[nH]c2ccccc23)cc1,390 nM

# — ChEMBL document CHEMBL3745678, “Novel β-Carboline/Hydroxamic Acid Hybrids Targeting Both Histone Deacetylase and DNA Display High Anticancer Activity via Regulation of the p53 Signaling Pathway” (J Med Chem, 2015)
